From PubChem BioAssay AID588629 (Broad Institute, 2011)
Inconclusive results are not listed. Calls of active or inactive are those of the source.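 How the source made its calls: active means every test run called active, with signal falling and half-effect dose at or below the top valid dose; inconclusive means test runs give conflicting calls; inactive means all test runs inactive.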

target: cAMP-dependent protein kinase catalytic subunit alpha (Homo sapiens) (UniProt P17612); assay: PKA catalytic subunit inhibitors, dose response, biochemical, Caliper mobility shift, dry powder samples, set 2 (AID 588629); conditions: Recombinant PKA, peptide phosphorylation
Method in brief: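 Test system: recombinant His-tagged human PKA catalytic fragment, purified enzyme; Buffer or medium: MOPS pH 7 with Mg2+; Reagent: fluorescent Peptide 21 at 3 µM plus 12 µM ATP; Timing: 1 h at room temperature; Technique: Capillary electrophoresis separation of peptide and phosphopeptide after EDTA quench.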

Row | IC50 [µM] | SMILES
1 | 3.66 | COc1cc(/C=C2\SC(=Nc3ccccc3Cl)NC2=O)ccc1O
2 | 2.9 | COc1cc(/C=C2\SC(=NCc3ccccc3)NC2=O)ccc1O
3 | 4.88 | O=C(Nc1ccccc1-c1nc2cc(Cl)c(Cl)cc2[nH]c1=O)c1cccs1
4 | 6.73 | O=C(Nc1ccccc1-c1nc2ccccc2[nH]c1=O)c1cc2ccccc2s1

same assay, conditions: Recombinant PKA, peptide phosphorylation, at 10 µM (top of the series)

Row | % substrate conversion (lower = inhibition) | SMILES
5 | inactive | COc1ccccc1N=C1NC(=O)/C(=C/c2ccncc2)S1
6 | inactive | O=C(Nc1ccccc1-c1nc2ccccc2[nH]c1=O)c1cccc(F)c1
7 | inactive | COc1cccc(/C=C2\SC(=Nc3ccccc3OC)NC2=O)c1
8 | inactive | COc1ccccc1N=C1NC(=O)/C(=C/c2ccc(Cl)cc2)S1
9 | inactive | COc1ccccc1N=C1NC(=O)/C(=C/c2ccc(F)c(F)c2)S1
10 | inactive | O=C(Nc1ccccc1-c1nc2ccccc2[nH]c1=O)c1ccc(F)cc1
11 | inactive | COc1ccccc1N=C1NC(=O)/C(=C/c2cnn(C)c2)S1
12 | inactive | COc1ccccc1/C=C1\SC(=Nc2ccccc2OC)NC1=O
13 | inactive | O=C(Nc1ccccc1-c1nc2ccccc2[nH]c1=O)C1CCCCC1
14 | inactive | O=C(Nc1ccccc1-c1nc2ccccc2[nH]c1=O)c1cccnc1
15 | inactive | COc1ccccc1N=C1NC(=O)/C(=C/c2ccccc2F)S1
16 | inactive | COc1ccccc1N=C1NC(=O)/C(=C/c2ccc(OC(F)(F)F)cc2)S1
17 | inactive | COc1ccccc1N=C1NC(=O)/C(=C/c2ccccc2)S1
18 | inactive | COc1ccccc1N=C1NC(=O)/C(=C/c2ccc3c(c2)OCO3)S1
19 | inactive | O=C(Nc1ccccc1-c1nc2ccccc2[nH]c1=O)c1ccccn1
20 | inactive | O=C(Nc1ccccc1-c1nc2cc(F)c(F)cc2[nH]c1=O)c1cccs1
21 | inactive | COc1ccccc1N=C1NC(=O)/C(=C/c2ccccc2Cl)S1
22 | inactive | O=C(Nc1ccccc1-c1nc2ccccc2[nH]c1=O)c1cccs1
23 | inactive | COc1ccccc1N=C1NC(=O)/C(=C/c2cc(C)on2)S1
24 | inactive | COc1cc(/C=C2\SC(N)=NC2=O)ccc1O
25 | inactive | COc1cc(/C=C2\SC(=Nc3ccc(Cl)cc3)NC2=O)ccc1O
26 | inactive | COc1cc(/C=C2\SC(=Nc3ccncc3)NC2=O)ccc1O
27 | inactive | COc1ccccc1N=C1NC(=O)/C(=C/c2ccc(C)cc2)S1

Row | % substrate conversion (lower = inhibition) | SMILES
28 | inactive | O=C1NC(=NCc2ccccc2)S/C1=C/c1ccc(O)cc1
29 | inactive | COc1ccccc1N=C1NC(=O)/C(=C/c2ccc(Cl)c(Cl)c2)S1
30 | inactive | COc1ccc(N=C2NC(=O)/C(=C/c3ccc(O)c(OC)c3)S2)cc1
31 | inactive | Nc1ccccc1-c1nc2ccccc2[nH]c1=O
32 | inactive | COc1ccccc1N=C1NC(=O)/C(=C/c2ccccn2)S1
33 | inactive | COc1ccc(/C=C2\SC(=Nc3ccccc3OC)NC2=O)c(O)c1
34 | inactive | CC(C)c1ccc(NC(=O)c2cccs2)c(-c2nc3ccccc3[nH]c2=O)c1
35 | inactive | COc1ccccc1N=C1NC(=O)/C(=C/C(C)C)S1
36 | inactive | COc1ccc(-n2ncc3cnc(Nc4ccc(N5CCN(C)CC5)c(OC)c4)nc32)cc1
37 | inactive | COc1cc(/C=C2\SC(=Nc3cccc(F)c3)NC2=O)ccc1O
38 | inactive | COc1ccccc1N=C1NC(=O)/C(=C/c2ccc3c(c2)OCCO3)S1
39 | inactive | COc1ccccc1N=C1NC(=O)/C(=C/c2cccnc2)S1
40 | inactive | COc1ccccc1N=C1NC(=O)/C(=C/c2ccc(-c3cccnc3)cc2)S1
41 | inactive | COc1ccccc1N=C1NC(=O)/C(=C/c2ccc(C#N)cc2)S1
42 | inactive | COc1ccc(/C=C2\SC(=Nc3ccccc3OC)NC2=O)cc1
43 | inactive | COc1ccccc1Nc1nc(O)c(/C=C2/C=c3ccccc3=N2)s1
44 | inactive | O=C(Nc1cc(F)ccc1-c1nc2ccccc2[nH]c1=O)c1cccs1
45 | inactive | COc1ccccc1N=C1NC(=O)/C(=C/c2ccc(OC)c(OC)c2)S1
46 | inactive | COc1ccccc1N=C1NC(=O)/C(=C/c2cccc(F)c2)S1
47 | inactive | COc1cc(/C=C2\SC(=Nc3ccccc3F)NC2=O)ccc1O
48 | inactive | COc1ccccc1N=C1NC(=O)/C(=C/c2cccc(Cl)c2)S1
49 | inactive | COc1cc(/C=C2\SC(=Nc3ccc(F)cc3)NC2=O)ccc1O
50 | inactive | COc1cc(/C=C2\SC(=Nc3cccnc3)NC2=O)ccc1O

Row | % substrate conversion (lower = inhibition) | SMILES
51 | inactive | COc1ccccc1N=C1NC(=O)/C(=C/c2ccc(F)cc2)S1
52 | inactive | O=C(Nc1ccc(Cl)cc1-c1nc2ccccc2[nH]c1=O)c1cccs1
53 | inactive | O=C(Nc1ccc(OC(F)(F)F)cc1-c1nc2ccccc2[nH]c1=O)c1cccs1
54 | inactive | COc1cc(/C=C2\SC(=Nc3ccccc3OC)NC2=O)ccc1F
55 | inactive | COc1ccccc1N=C1NC(=O)CS1
56 | inactive | COc1ccccc1N=C1NC(=O)/C(=C/c2ccc(O)cc2)S1
57 | inactive | COc1cc(/C=C2/SC(=Nc3ccc(O)cc3)NC2=O)ccc1O
58 | inactive | COc1ccccc1N=C1NC(=O)/C(=C/c2nc(C)cs2)S1
59 | inactive | COc1ccccc1N=C1NC(=O)/C(=C/c2ccc3c(c2)OC(F)(F)O3)S1
60 | inactive | COc1cc(/C=C2\SC(=NC(C)C)NC2=O)ccc1O
61 | inactive | COc1ccccc1N=C1NC(=O)/C(=C/c2cc(Cl)cc(Cl)c2O)S1
62 | inactive | COc1ccccc1Nc1nc(O)c(/C=c2/ccc3c(c2)C=CN=3)s1
63 | inactive | COc1ccc(C(=O)Nc2ccccc2-c2nc3ccccc3[nH]c2=O)cc1
64 | inactive | O=C(Nc1ccccc1-c1nc2ccccc2[nH]c1=O)c1ccncc1
65 | inactive | COc1ccccc1N=C1NC(=O)/C(=C/c2ccc(C(C)C)cc2)S1
66 | inactive | O=C(Nc1ccc(F)cc1-c1nc2ccccc2[nH]c1=O)c1cccs1
67 | inactive | COc1cc(/C=C2\SC(=NC(C)(C)C)NC2=O)ccc1O
68 | inactive | O=C(Nc1cc(Cl)ccc1-c1nc2ccccc2[nH]c1=O)c1cccs1
69 | inactive | O=c1[nH]c2ccccc2nc1-c1ccccc1NCc1cccs1
70 | inactive | COc1ccccc1N=C1NC(=O)/C(=C/C2CCCCC2)S1
71 | inactive | COc1ccccc1N=C1NC(=O)/C(=C/c2cccn2C)S1
72 | inactive | COc1cc(/C=C2\SC(=Nc3ccccc3OC)NC2=O)ccc1O
